The subject of data set [1] is MCF7. Nature of the data set: Growth inhibition of human MCF7 cells at 100 ug/ml after 48 hrs by MTT assay relative to control. The data set is classed as functional. The conditions noted are these: MCF7, 48 h, read-out: GI. In outline:
(§1)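 Preliminary screen at 100 µg/mL against MCF-7 and normal BJ-1 cells. Values are % inhibition, given as the mean of 3 replicate samples with standard deviation.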
(Formazan colour is commonly taken as a measure of viable cells.)

Data set [2] concerns MCF7. Put plainly: Growth inhibition of human MCF7 cells after 48 hrs by MTT assay. Type of data set: functional, cell-based. The conditions noted are these: MCF7, 48 h.
Data set [3] concerns MCF7. Put plainly: Induction of apoptosis in human MCF7 cells assessed as late apoptotic cells at 11.1 ug/ml after 24 hrs by Annexin V-FITC/PI staining based flow cytometry (reference value: 0.09%). Type of data set: functional. In outline: (§2)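 MCF-7 cells treated at 11.1 µg/mL for 24 h, then labelled with annexin V-FITC and propidium iodide. Green (FITC) and red (PI) fluorescence are read by flow cytometry. Early apoptosis is scored as annexin V+/PI−, late as annexin V+/PI+. DMSO serves as negative control.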
In general terms: In flow cytometry, cells or beads pass a laser one at a time.

For data set [4], the system named is MCF7. Nature of the data set: Induction of apoptosis in human MCF7 cells assessed as early apoptotic cells at 11.1 ug/ml after 24 hrs by Annexin V-FITC/PI staining based flow cytometry (reference value: 0.18%). Type of data set: functional. In outline:
as §2

In data set [5] the test system is MCF7. Put plainly: Cell cycle arrest in human MCF7 cells assessed as accumulation at S phase at 11.1 ug/ml after 24 hrs by PI staining based flow cytometry (reference value: 30.1%). The data set is classed as functional.
Data set [6] concerns MCF7. Put plainly: Cell cycle arrest in human MCF7 cells assessed as accumulation at G2/M phase at 11.1 ug/ml after 24 hrs by PI staining based flow cytometry relative to control. The data set is classed as functional.
The subject of data set [7] is MCF7. Put plainly: Induction of apoptosis in human MCF7 cells assessed as increase in caspase 7 levels at 11.1 ug/ml after 24 hrs by ELISA relative to control. Type of data set: functional. Put shortly:
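Caspase-7 level is measured in MCF-7 cells after treatment at 11.1 µg/mL for 24 h and reported as concentration. Doxorubicin is used as reference.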
(In general: An ELISA detects its analyte on a solid surface through an enzyme-linked reagent.)

For data set [8], the system named is MCF7. Put plainly: Cell cycle arrest in human MCF7 cells assessed as accumulation at G2 phase at 11.1 ug/ml after 24 hrs by PI staining based flow cytometry (reference value: 8.59%). The data set is classed as functional.
Data set [9] in a line: Growth inhibition of human hTERT-BJ1 cells at 100 ug/ml after 48 hrs by MTT assay relative to control. The data set is classed as cell-based, hTERT-BJ. As to conditions: read-out: GI. Put shortly:
as §1

Data set [10] concerns the target T1, Tubulin beta-5 chain (Homo sapiens, UniProt P07437). Put plainly: Inhibition of tubulin beta polymerization in human MCF7 cells after 18 to 24 hrs by ELISA based spectrophotometric analysis. Type of data set: cell-based.
For data set [11], the system named is MCF7. Put plainly: Cell cycle arrest in human MCF7 cells assessed as accumulation at pre-G1 phase at 11.1 ug/ml after 24 hrs by PI staining based flow cytometry relative to control. Type of data set: functional.
Data set [12] concerns MCF7. Put plainly: Cell cycle arrest in human MCF7 cells assessed as apoptotic cells at 11.1 ug/ml after 24 hrs by PI staining based flow cytometry (reference value: 0.64%). Type of data set: functional.
Data set [13] relates to MCF7. Put plainly: Induction of apoptosis in human MCF7 cells assessed as necrotic cells at 11.1 ug/ml after 24 hrs by Annexin V-FITC/PI staining based flow cytometry (reference value: 0.37%). Type of data set: functional. Put shortly:
as §2

The subject of data set [14] is MCF7. Nature of the data set: Induction of apoptosis in human MCF7 cells assessed as viable cells at 11.1 ug/ml after 24 hrs by Annexin V-FITC/PI staining based flow cytometry (reference value: 97.24%). Type of data set: functional. As to conditions: MCF7, 24 h, read-out: Activity. Put shortly: as §2
Data set [15] has as its system MCF7. Nature of the data set: Cell cycle arrest in human MCF7 cells assessed as accumulation at G1 phase at 11.1 ug/ml after 24 hrs by PI staining based flow cytometry (reference value: 61.31%). The data set is classed as functional.
The target in data set [16] is T1, Tubulin beta-5 chain. Nature of the data set: Potency index, ratio of colchicine IC50 to compound IC50 for tubulin beta polymerization in human MCF7 cells. The data set is classed as cell-based.

pIC50: −log10 of the molar value. Converted amounts (≈) assume the structure as drawn. Some results are limits rather than exact numbers.

In general, IC50 refers to the midpoint of a concentration-inhibition curve. A higher IC50 goes with weaker potency in that assay. One may read the pIC50 as −log10 of the IC50, conventionally taken in molar units. Read a low pIC50 as a large IC50.

T1 sequence (P07437 whole entry): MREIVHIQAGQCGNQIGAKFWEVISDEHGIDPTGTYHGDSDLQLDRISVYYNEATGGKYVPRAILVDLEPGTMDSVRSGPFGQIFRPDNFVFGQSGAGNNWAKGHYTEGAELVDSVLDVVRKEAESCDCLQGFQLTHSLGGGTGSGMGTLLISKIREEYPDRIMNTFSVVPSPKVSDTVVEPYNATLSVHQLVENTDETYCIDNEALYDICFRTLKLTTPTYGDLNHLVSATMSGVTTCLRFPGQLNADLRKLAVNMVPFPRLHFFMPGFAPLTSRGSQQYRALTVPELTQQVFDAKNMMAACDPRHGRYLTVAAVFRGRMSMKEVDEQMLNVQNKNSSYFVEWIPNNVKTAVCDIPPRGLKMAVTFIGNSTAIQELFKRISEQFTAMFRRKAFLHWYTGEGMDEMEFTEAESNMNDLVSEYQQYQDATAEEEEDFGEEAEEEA

Turning to `O=C(COc1ccc2c(-c3ccccc3)cc(=O)oc2c1)NN1C(=O)CSC1c1ccc(Br)cc1` (configuration not stated), the inhibition of growth at 100 µg/mL in the data set on MCF7 [1] was > 70%. Also, the IC50 with MCF7 [2] turned out to be 42 µg/mL (≈ 76.2 µM).

Take `CCn1c(C)cs/c1=N\NC(=O)COc1ccc2c(-c3ccccc3)cc(=O)oc2c1`: the inhibition of growth at 100 µg/mL in the data set on MCF7 [1] was > 70%. In addition, it took 78 µg/mL (≈ 179 µM) to reach half-maximal inhibition in the data set on MCF7 [2] (IC50).

In the case of `COc1cc(/C=N/NC(=O)COc2ccc3c(-c4ccccc4)cc(=O)oc3c2)cc(OC)c1OC`, the inhibition of growth at 100 µg/mL with MCF7 [1] amounted to 90.7%. Further, in the data set on MCF7 [2], the IC50 was determined as 4.3 µg/mL (≈ 8.8 µM).

`O=C(COc1ccc2c(-c3ccccc3)cc(=O)oc2c1)NN1C(=O)CSC1c1ccc(F)cc1` (configuration not stated): the Activity amounted to 10.63% with MCF7 [3]; 5.49% in the data set with MCF7 [4]; 18.05% in the data set with MCF7 [5]; 43.59% in the data set on MCF7 [8]; 18.31% in the data set on MCF7 [12]; 2.19% in the data set on MCF7 [13]. In addition, the Activity in the data set with MCF7 [15] worked out at 38.36%. The entries for the “fold change (FC)” value in the data set on MCF7 [6], with MCF7 [7] and with MCF7 [11] were 5, 3.237 and 28.6, respectively. In addition, the inhibition at 48 h, 100 ug/ml in [9] came to 13.2%. Moreover, the inhibition of growth at 100 µg/mL in the data set on MCF7 [1] was > 70%. The molecule further gave a pIC50 at Tubulin beta-5 chain [10] of 5.03. Besides, the viability at 11.1 µg/mL in the data set on MCF7 [14] is 79.8%. This molecule also had an IC50 in the data set on MCF7 [2] of 11.1 µg/mL (≈ 22.6 µM).

For the molecule `CCn1c(C)c(C(C)=O)s/c1=N\NC(=O)COc1ccc2c(-c3ccccc3)cc(=O)oc2c1`, in the data set on MCF7 [1], the inhibition of growth at 100 µg/mL is > 70%. The same molecule had an IC50 in the data set with MCF7 [2] of 28 µg/mL (≈ 58.6 µM).

Regarding `CCOC(=O)C(S/C(=N/NC(=O)COc1ccc2c(-c3ccccc3)cc(=O)oc2c1)NC)C(C)=O` (configuration not stated), in the data set with MCF7 [1], the inhibition of growth at 100 µg/mL is > 70%. This molecule also displayed an IC50 in the data set on MCF7 [2] of 30.6 µg/mL (≈ 59.8 µM).

As to `O=C(COc1ccc2c(-c3ccccc3)cc(=O)oc2c1)N/N=C/c1ccc(Br)cc1`, the inhibition of growth at 100 µg/mL with MCF7 [1] came out at 67.8%.

On to `NNC(=O)COc1ccc2c(-c3ccccc3)cc(=O)oc2c1`, for which, in the data set with MCF7 [1], the inhibition of growth at 100 µg/mL was > 70%. In addition, 25.2 µg/mL (≈ 81.2 µM) corresponded to half-maximal inhibition in the data set with MCF7 [2] (IC50).

Turning to `O=C(COc1ccc2c(-c3ccccc3)cc(=O)oc2c1)N/N=C/c1ccc(F)cc1`, in the data set with MCF7 [1], the inhibition of growth at 100 µg/mL was 65.5%.

As to `O=C(COc1ccc2c(-c3ccccc3)cc(=O)oc2c1)N/N=C/c1ccc(Cl)cc1`, the inhibition of growth at 100 µg/mL in the data set with MCF7 [1] is 76.5%. In the data set on MCF7 [2], this molecule had an IC50 of 38.1 µg/mL (≈ 88 µM).

As for `COc1ccc(C2SCC(=O)N2NC(=O)COc2ccc3c(-c4ccccc4)cc(=O)oc3c2)cc1` (configuration not stated), the inhibition of growth at 100 µg/mL with MCF7 [1] came to 64.4%.

Consider `COc1ccc(/C=N/NC(=O)COc2ccc3c(-c4ccccc4)cc(=O)oc3c2)cc1OC`, for which, in the data set with MCF7 [1], the inhibition of growth at 100 µg/mL was 48.9%.

As to `CCOC(=O)C(C)S/C(=N/NC(=O)COc1ccc2c(-c3ccccc3)cc(=O)oc2c1)NC` (configuration not stated), in the data set on MCF7 [1], the inhibition of growth at 100 µg/mL is > 70%. This molecule also registered an IC50 in the data set on MCF7 [2] of 37 µg/mL (≈ 76.5 µM).

Turning to `CCN/C(=N\NC(=O)COc1ccc2c(-c3ccccc3)cc(=O)oc2c1)SC(C(C)=O)C(=O)OCC` (configuration not stated), the inhibition of growth at 100 µg/mL in the data set with MCF7 [1] is > 70%. In the data set on MCF7 [2], this molecule came in with an IC50 of 41.9 µg/mL (≈ 79.7 µM).

`Cn1c(-c2ccccc2)cs/c1=N\NC(=O)COc1ccc2c(-c3ccccc3)cc(=O)oc2c1`: the inhibition of growth at 100 µg/mL with MCF7 [1] was > 70%. Besides, the midpoint of inhibition with MCF7 [2], the IC50, lay at 9.3 µg/mL (≈ 19.2 µM).

Turning to `CC(=O)c1s/c(=N\NC(=O)COc2ccc3c(-c4ccccc4)cc(=O)oc3c2)n(C)c1C`, the inhibition of growth at 100 µg/mL with MCF7 [1] was > 70%. In the data set on MCF7 [2], this molecule yielded an IC50 of 42 µg/mL (≈ 90.6 µM).

Consider `COc1ccc(C2SCC(=O)N2NC(=O)COc2ccc3c(-c4ccccc4)cc(=O)oc3c2)cc1OC` (configuration not stated), for which the inhibition of growth at 100 µg/mL in the data set with MCF7 [1] worked out at 63.3%.

`Cc1cs/c(=N\NC(=O)COc2ccc3c(-c4ccccc4)cc(=O)oc3c2)n1C`: in the data set on MCF7 [1], the inhibition of growth at 100 µg/mL is > 70%. Moreover, in the data set on MCF7 [2], it took 36.9 µg/mL (≈ 87.5 µM) to reach half-maximal inhibition (IC50).

Turning to `CCN/C(=N\NC(=O)COc1ccc2c(-c3ccccc3)cc(=O)oc2c1)SC(C)C(=O)OCC` (configuration not stated), the inhibition of growth at 100 µg/mL in the data set on MCF7 [1] was found to be 67.1%.

As for `COc1ccc(/C=N/NC(=O)COc2ccc3c(-c4ccccc4)cc(=O)oc3c2)cc1`, the inhibition of growth at 100 µg/mL in the data set with MCF7 [1] is 46.3%.

Regarding `COc1cc(C2SCC(=O)N2NC(=O)COc2ccc3c(-c4ccccc4)cc(=O)oc3c2)cc(OC)c1OC` (configuration not stated), in [9], the inhibition at 48 h, 100 ug/ml turned out to be 16.8%. In addition, in the data set with MCF7 [1], the inhibition of growth at 100 µg/mL was 86.4%. On Tubulin beta-5 chain [10], the pIC50 was 5.21. The molecule also displayed an IC50 with MCF7 [2] of 21.2 µg/mL (≈ 37.7 µM).

As to `CCn1c(-c2ccccc2)cs/c1=N\NC(=O)COc1ccc2c(-c3ccccc3)cc(=O)oc2c1`, in the data set on MCF7 [1], the inhibition of growth at 100 µg/mL is > 70%. In the data set on MCF7 [2], the 50% inhibitory concentration (IC50) came out at 10.6 µg/mL (≈ 21.3 µM).

Regarding `O=C(COc1ccc2c(-c3ccccc3)cc(=O)oc2c1)NN1C(=O)CSC1c1ccc(Cl)cc1` (configuration not stated), the Ratio IC50 at Tubulin beta-5 chain [16] came to 2.4. Also, the inhibition at 48 h, 100 ug/ml in data set [9] was 26.9%. For the same molecule, the inhibition of growth at 100 µg/mL with MCF7 [1] was > 70%. Further, at Tubulin beta-5 chain [10], the pIC50 was 5.54. In the data set on MCF7 [2], this molecule came in with an IC50 of 16.7 µg/mL (≈ 32.9 µM).

Values taken from ChEMBL document CHEMBL4118208, “Design, synthesis and molecular modeling of new 4-phenylcoumarin derivatives as tubulin polymerization inhibitors targeting MCF-7 breast cancer cells” (Bioorg Med Chem, 2018).
